Experimental data reported in ChEMBL document CHEMBL1268829, “Design, synthesis and activity of benzothiazole-based inhibitors of NO production in LPS-activated macrophages” (Bioorg Med Chem Lett, 2010).
The source made the active and inactive calls. The rule behind the calls is not given here.

How the values were obtained:
RAW264.7 [1] = assay: Inhibition of LPS-induced nitric oxide production in mouse RAW264.7 cells at 20 uM after 20 hrs by Griess method; assay type: functional; conditions: RAW264.7, 20 h
In short: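 Cells plated at 1 × 10⁵ cells/mL in 10% FBS-DMEM for 24 h, then given 1% FBS medium with compound at 20 μM plus LPS (1 μg/mL) for 20 h. Supernatant nitrite read by Griess reagent at 570 nm against a sodium nitrite standard. Percent inhibition relative to LPS control, n = 3.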

RAW264.7 [2] = assay: Inhibition of LPS-induced nitric oxide production in mouse RAW264.7 cells after 20 hrs by Griess method; assay type: functional, cell-based; conditions: RAW264.7, 20 h
In short: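 Cells plated at 1 × 10⁵ cells/mL in 10% FBS-DMEM for 24 h, then switched to 1% FBS medium. Incubated 20 h with LPS (1 μg/mL) with or without compound. Supernatant nitrite read with Griess reagent, 10 min at room temperature, absorbance 570 nm, against a sodium nitrite standard. IC₅₀ from dose–response curve.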

RAW264.7 [3] = assay: Inhibition of LPS-induced COX2 mRNA expression in mouse RAW264.7 cells at 20 uM treated after LPS challenge by RT-PCR; assay type: functional, cell-based
In short: (§1)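 Cells at 1.8 × 10⁶ per 60 mm dish stimulated 6 h with LPS (1 μg/mL) with or without compound (20 μM). Total RNA taken for RT-PCR of iNOS, COX-2 and β-actin: 25 cycles of 94 °C, 55 °C and 72 °C, 30 s each. Products resolved on 2% agarose.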

RAW264.7 [4] = assay: Inhibition of LPS-induced COX2 mRNA expression in mouse RAW264.7 cells at 20 uM pretreated for 6 hrs before LPS challenge by RT-PCR; assay type: functional, cell-based
RAW264.7 [5] = assay: Inhibition of LPS-induced iNOS expression in mouse RAW264.7 cells at 20 uM treated for 20 hrs during LPS activation by Western blot; assay type: functional, cell-based
In short: (§2)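 RAW 264.7 cells given compound (20 μM) during 20 h LPS (1 μg/mL) activation, then washed and lysed. 20 μg lysate protein run on 8% SDS-PAGE and blotted to PVDF. Probed for iNOS, COX-2 and actin, with ECL detection.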

RAW264.7 [6] = assay: Inhibition of I-kappaB-alpha degradation in LPS-induced mouse RAW264.7 cells at 20 uM pretreated for 30 mins before LPS challenge for 30 mins by Western blotting; assay type: cell-based
In short: (§3)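 Cells pretreated 30 min with compound at 20 μM, then LPS (1 μg/mL) for 30 min. Cytoplasmic IκB-α and nuclear p65 measured by Western blot. Levels normalized to PARP.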

RAW264.7 [7] = assay: Inhibition of LPS-induced iNOS mRNA expression in mouse RAW264.7 cells at 20 uM treated after LPS challenge by RT-PCR; assay type: functional, cell-based; in short: as §1
RAW264.7 [8] = assay: Inhibition of sNFkappaB nuclear translocation in LPS-induced mouse RAW264.7 cells at 20 uM pretreated for 30 mins before LPS challenge for 30 mins by Western blotting; assay type: cell-based; in short: as §3
RAW264.7 [9] = assay: Inhibition of LPS-induced COX2 expression in mouse RAW264.7 cells at 20 uM treated for 20 hrs during LPS activation by Western blot; assay type: functional, cell-based; in short: as §2
RAW264.7 [10] = assay: Inhibition of LPS-induced iNOS mRNA expression in mouse RAW264.7 cells at 20 uM pretreated for 6 hrs before LPS challenge by RT-PCR; assay type: functional, cell-based

IC50 (RAW264.7 [2]) | SMILES | inhibition at 20 µM (RAW264.7 [1]) | further results
 | Nc1cccc(COc2cccc3scnc23)c1 | 32.9% | 
 | Cc1ccc(COc2cccc3scnc23)cc1 | 10.4% | 
72.3 µM | O=C(Cc1ccc2c(c1)OCO2)Nc1ccccc1COc1cccc2scnc12 | 32.5% | 
 | Oc1cccc2scnc12 | 8.6% | 
4.2 µM | COc1ccc2[nH]cc(CC(=O)Nc3cccc(COc4cccc5scnc45)c3)c2c1 | 75.9% | inhibition (RAW264.7 [3]): inactive; inhibition (RAW264.7 [4]): Active; inhibition (RAW264.7 [5]): Active; inhibition (RAW264.7 [6]): Active; inhibition (RAW264.7 [7]): inactive; inhibition (RAW264.7 [8]): Active; inhibition (RAW264.7 [9]): Active; inhibition (RAW264.7 [10]): Active
 | COc1ccc(/C=C/C(=O)Nc2ccccc2COc2cccc3scnc23)cc1OC | 44.7% | 
 | Nc1nc2c(O)cccc2s1 | 11.4% | 
 | c1ccc(COc2cccc3scnc23)cc1 | 12.3% | 
 | COc1ccc2[nH]cc(CC(=O)Nc3ccccc3COc3cccc4scnc34)c2c1 | 36.4% | 
 | COc1cccc2scnc12 | 18.6% | 
 | Cc1ccc(COc2cccc3sc(N)nc23)cc1 | 14.4% | 
21.2 µM | O=C(Cc1ccc2c(c1)OCO2)N(Cc1ccccc1)c1ccccc1COc1cccc2scnc12 | 54.9% | 
23.6 µM | O=C(Cc1ccc2c(c1)OCO2)Nc1cccc(COc2cccc3scnc23)c1 | 58.9% | 
 | CC(=O)Nc1ccccc1COc1cccc2scnc12 | 3.7% | 
 | CS(=O)(=O)Nc1ccccc1COc1cccc2scnc12 | 0.4% | 
17.2 µM | c1ccc(CNc2ccccc2COc2cccc3scnc23)cc1 | 55.8% | inhibition (RAW264.7 [3]): inactive; inhibition (RAW264.7 [4]): Active; inhibition (RAW264.7 [5]): Active; inhibition (RAW264.7 [6]): Active; inhibition (RAW264.7 [7]): inactive; inhibition (RAW264.7 [8]): Active; inhibition (RAW264.7 [9]): Active; inhibition (RAW264.7 [10]): Active
20.9 µM | COc1ccc(/C=C/C(=O)N(Cc2ccccc2)c2ccccc2COc2cccc3scnc23)cc1OC | 39.8% | inhibition (RAW264.7 [3]): inactive; inhibition (RAW264.7 [4]): Active; inhibition (RAW264.7 [5]): Active; inhibition (RAW264.7 [6]): Active; inhibition (RAW264.7 [7]): inactive; inhibition (RAW264.7 [8]): Active; inhibition (RAW264.7 [9]): Active; inhibition (RAW264.7 [10]): Active
 | COc1ccc(CCC(=O)Nc2ccccc2COc2cccc3scnc23)cc1OC | 11.6% | 
 | Nc1ccccc1COc1cccc2scnc12 | 15.2% | 
